These results are taken from publication PMC6681659 (Bioorganic & medicinal chemistry letters, 2018).

Experiment [1] addresses T1, Kif15-N700 (Homo sapiens, UniProt Q9NS87).
T1 sequence (Q9NS87 1-700 limits assumed): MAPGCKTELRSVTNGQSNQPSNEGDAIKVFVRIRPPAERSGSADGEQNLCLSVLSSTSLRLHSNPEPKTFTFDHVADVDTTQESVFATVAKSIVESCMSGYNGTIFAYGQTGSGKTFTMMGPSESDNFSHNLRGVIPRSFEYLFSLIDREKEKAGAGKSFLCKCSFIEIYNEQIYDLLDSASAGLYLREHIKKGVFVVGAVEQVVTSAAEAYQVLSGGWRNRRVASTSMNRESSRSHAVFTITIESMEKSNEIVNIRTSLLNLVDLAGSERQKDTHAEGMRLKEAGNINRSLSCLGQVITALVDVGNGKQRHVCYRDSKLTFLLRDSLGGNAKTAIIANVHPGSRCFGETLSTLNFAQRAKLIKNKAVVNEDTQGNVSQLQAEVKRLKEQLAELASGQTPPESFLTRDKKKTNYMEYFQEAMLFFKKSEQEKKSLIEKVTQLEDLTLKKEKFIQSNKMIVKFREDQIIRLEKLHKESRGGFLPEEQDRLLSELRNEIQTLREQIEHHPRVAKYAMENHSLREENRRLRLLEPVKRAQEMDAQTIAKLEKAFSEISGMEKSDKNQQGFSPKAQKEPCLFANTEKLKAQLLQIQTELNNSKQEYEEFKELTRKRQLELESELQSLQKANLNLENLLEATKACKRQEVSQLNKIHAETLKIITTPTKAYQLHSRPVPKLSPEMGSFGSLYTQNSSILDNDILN
Briefly: MT gliding assay with Kif15-N700. The experiment is classed as biochemical. Conditions: for Kif15 MT gliding inhibition (SAR, in words): 750 nM; for effect on Kif15-driven MT gliding at a single concentration: GW108X 10 μM for 1 minute, Kif15-IN-1 1.72 μM; for reversibility of Kif15 inhibition in MT gliding assay: wash out experiment. In short, it runs like this: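 Motility assay in which Kif15-N700 glides fluorescent MTs, scored by gliding velocity. The SAR screen used 750 nM test compound in triplicate (some in duplicate), with n ≥ 30 measurements per replicate. Concentration-response series ran 10 to 0.2 μM (12 concentrations) or 30 to 0.1 μM (5 concentrations). For reversibility, gliding was started in DMSO, then 10 μM compound was added for 1 minute, followed by a double wash-out.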

For the next experiment, the system named is TP53−/− RPE-1 cells. Briefly: Spindle morphology. The experiment is classed as cell-based. The following applies: 25 μM. In short, it runs like this: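 TP53−/− RPE-1 cells were exposed to 25 μM test compound or DMSO for 24 h and stained for tubulin, Kif15 and DNA. Pre-anaphase microtubule arrays were scored for bipolarity, in triplicate with at least 100 cells per replicate; spindle lengths were compared with DMSO-treated cells.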

The next experiment deals with KIRC-1 cells. Briefly: Spindle monopolarity in K5I-resistant KIRC-1 cells. The experiment is classed as cell-based.
Experiment [2] addresses T1, Kif15-N700. Briefly: MT-stimulated ATPase activity of Kif15-N700 at varying ATP or MT concentrations. Format: biochemical. Conditions: for mode of inhibition with respect to ATP: Lineweaver-Burk analysis.
A further experiment has as its target T2, Kif15 (Homo sapiens, UniProt Q9NS87).
T2 sequence (Q9NS87 1-1388): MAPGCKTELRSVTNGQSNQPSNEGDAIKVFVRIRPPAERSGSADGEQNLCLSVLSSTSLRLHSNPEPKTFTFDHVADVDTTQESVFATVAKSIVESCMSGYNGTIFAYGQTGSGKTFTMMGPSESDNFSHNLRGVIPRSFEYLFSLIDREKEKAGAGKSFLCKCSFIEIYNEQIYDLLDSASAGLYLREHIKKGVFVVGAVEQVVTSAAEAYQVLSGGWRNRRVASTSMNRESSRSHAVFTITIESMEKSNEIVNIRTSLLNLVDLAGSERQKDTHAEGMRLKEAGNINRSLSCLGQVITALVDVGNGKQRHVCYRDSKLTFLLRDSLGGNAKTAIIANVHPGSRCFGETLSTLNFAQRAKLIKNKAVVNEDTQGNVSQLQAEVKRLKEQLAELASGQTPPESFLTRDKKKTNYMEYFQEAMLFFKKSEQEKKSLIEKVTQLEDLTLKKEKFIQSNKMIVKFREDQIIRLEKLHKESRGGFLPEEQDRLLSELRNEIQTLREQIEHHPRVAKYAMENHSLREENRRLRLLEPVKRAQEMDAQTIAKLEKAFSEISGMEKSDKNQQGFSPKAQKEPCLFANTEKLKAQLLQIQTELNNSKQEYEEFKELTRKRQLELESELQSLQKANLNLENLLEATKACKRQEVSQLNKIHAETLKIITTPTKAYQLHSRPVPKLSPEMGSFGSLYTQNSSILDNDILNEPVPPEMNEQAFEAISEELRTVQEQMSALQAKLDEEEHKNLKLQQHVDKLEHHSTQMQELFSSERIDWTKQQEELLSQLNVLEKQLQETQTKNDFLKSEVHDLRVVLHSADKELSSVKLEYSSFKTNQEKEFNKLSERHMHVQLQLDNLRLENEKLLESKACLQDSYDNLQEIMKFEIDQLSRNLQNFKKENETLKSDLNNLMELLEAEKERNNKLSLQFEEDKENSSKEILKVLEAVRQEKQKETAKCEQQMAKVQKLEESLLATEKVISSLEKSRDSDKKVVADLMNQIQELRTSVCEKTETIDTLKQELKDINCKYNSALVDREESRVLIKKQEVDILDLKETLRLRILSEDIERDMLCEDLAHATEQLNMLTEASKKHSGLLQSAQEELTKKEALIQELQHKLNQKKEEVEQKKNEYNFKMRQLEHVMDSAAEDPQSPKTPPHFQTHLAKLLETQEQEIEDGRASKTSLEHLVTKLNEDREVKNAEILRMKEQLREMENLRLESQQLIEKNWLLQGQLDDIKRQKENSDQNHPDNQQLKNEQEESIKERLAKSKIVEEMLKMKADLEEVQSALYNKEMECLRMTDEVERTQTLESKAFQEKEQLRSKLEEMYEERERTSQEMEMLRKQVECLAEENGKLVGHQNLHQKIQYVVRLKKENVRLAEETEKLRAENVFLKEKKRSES
In words: Kif15 localization and protein level in RPE-1 cells. Format: cell-based. The following applies: 25 μM. In a few lines:
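TP53−/− RPE-1 cells were exposed to the test compound at 25 μM or to DMSO for 24 h, then immunostained for Kif15, tubulin and DNA. Imaging used max-intensity z-projections or single optical sections. Spindle-bound Kif15 was quantified on metaphase MTs as the ratio of Kif15 to tubulin fluorescence intensity. 25–30 cells were analysed, pooled from triplicate experiments.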

For the next experiment, the system named is RPE-1 cells. The following applies: cited from earlier work.
Where [3] appears, read: ATP varied, high MT concentration.

With `O=C1Nc2ccc(C(=O)c3ccco3)cc2/C1=C/c1cc(I)c(O)c(I)c1` [Compound 5], on Kif15-N700 [1], the “Kif15 MT gliding inhibition (SAR, in words)” value (shortened to “Kif15 MT gliding inhibition”) is recorded as “not as well tolerated”.

As for `O=C1Nc2ccc(C(=O)c3ccco3)cc2/C1=C/c1cc(F)c(O)c(Br)c1` [Compound 6], on Kif15-N700 [1], the “Kif15 MT gliding inhibition” value is listed as “intermediary inhibition”.

Take `O=C1Nc2ccc(C(=O)c3ccco3)cc2/C1=C/c1cc(Cl)c(O)c(Br)c1` [Compound 7]: the “Kif15 MT gliding inhibition” value on Kif15-N700 [1] is listed as “intermediary inhibition”.

For `O=C1Nc2ccc(C(=O)c3ccco3)cc2/C1=C/c1cc(Br)cc(Br)c1` [Compound 8], at Kif15-N700 [1], the “Kif15 MT gliding inhibition” value was “abolished activity”.

On to `Cc1cc(/C=C2\C(=O)Nc3ccc(C(=O)c4ccco4)cc32)cc(C)c1O` [Compound 9], for which the “Kif15 MT gliding inhibition” value at Kif15-N700 [1] is “reduced in activity”.

`COc1c(Br)cc(/C=C2\C(=O)Nc3ccc(C(=O)c4ccco4)cc32)cc1Br` [Compound 10]: the “Kif15 MT gliding inhibition” value at Kif15-N700 [1] was “abolished activity”.

For the compound `O=C1Nc2ccc(C(=O)c3ccco3)cc2/C1=C/c1cc(Cl)c(O)c(Cl)c1` [GW108X], at Kif15-N700 [1], the “effect on Kif15-driven MT gliding at a single concentration” value is on record as “eliminate MT gliding” and the “reversibility of Kif15 inhibition in MT gliding assay” value was “reversible”. Moreover, the “spindle length (effect in words)” value in the experiment with TP53−/− RPE-1 cells was “unaffected”. For the same compound, the “dose dependence of block of spindle assembly” value with KIRC-1 cells is “dose-dependent”. Moreover, on Kif15-N700 [2] (setting [3]), the “change in KM^ATP” value is “no change” and the “change in Vmax” value is “decrease”. Further, the “mode of inhibition with respect to ATP” value at Kif15-N700 [2] was “not competing with ATP binding”. For the same compound, at Kif15-N700 [2] (MT varied, saturating ATP), the “change in KM^MT” value is reported as “increase”.

On to `CCOC(=O)c1sc(NC(=O)[C@H](C(C)C)n2c(=O)[nH]c3ccccc3c2=O)nc1C` [Kif15-IN-1, reference compound], for which, on Kif15-N700 [1], the “effect on Kif15-driven MT gliding at a single concentration” value was “abolishes Kif15-driven MT gliding” and the “reversibility of Kif15 inhibition in MT gliding assay” value is “reversible”. Further, the “effect on spindle-bound levels of Kif15” value on Kif15 is “did not reduce”. Further, on Kif15-N700 [2] (setting [3]), the “change in KM^ATP” value is “increase”. The “mode of inhibition with respect to ATP” value at Kif15-N700 [2] was “competes with ATP binding”.

BRD9876: in the experiment with RPE-1 cells, the “effect on spindle integrity” value was “does not cause spindle collapse”.
